This experiment deals with T1, Prostaglandin G/H synthase 1 (Ovis aries) (UniProt P05979).
T1 sequence (whole entry): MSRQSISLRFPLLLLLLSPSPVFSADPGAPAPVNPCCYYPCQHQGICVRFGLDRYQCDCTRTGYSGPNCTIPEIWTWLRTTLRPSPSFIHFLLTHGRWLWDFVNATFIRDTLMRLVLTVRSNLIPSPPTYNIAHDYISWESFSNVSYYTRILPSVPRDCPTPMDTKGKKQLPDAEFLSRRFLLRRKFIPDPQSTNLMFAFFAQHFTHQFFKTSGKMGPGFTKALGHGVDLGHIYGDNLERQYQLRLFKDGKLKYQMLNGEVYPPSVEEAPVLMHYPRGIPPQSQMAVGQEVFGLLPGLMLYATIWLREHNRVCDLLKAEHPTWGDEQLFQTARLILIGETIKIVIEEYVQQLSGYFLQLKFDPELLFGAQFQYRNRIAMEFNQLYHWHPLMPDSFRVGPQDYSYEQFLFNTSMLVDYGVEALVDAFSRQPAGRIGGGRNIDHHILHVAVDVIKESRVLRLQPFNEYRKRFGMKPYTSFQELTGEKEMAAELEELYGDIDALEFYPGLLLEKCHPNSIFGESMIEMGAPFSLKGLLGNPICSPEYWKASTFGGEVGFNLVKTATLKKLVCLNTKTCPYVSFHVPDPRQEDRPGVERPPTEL
The experiment in a line: Inhibition of sheep COX1 assessed as PGE2 level at 50 uM by ELISA. In a few lines: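 Ovine COX-1 preincubated 10 min at 37 °C in 100 mM Tris-HCl pH 8.0 with 1 µM heme. Compounds in DMSO, diluted in 100 mM potassium phosphate pH 7.4. Arachidonic acid added to 100 uM final; stopped after 2 min with 1 M HCl. PGE2 measured by competitive ELISA with AChE tracer and Ellman's reagent at 412 nm against a PGE2 standard curve. Expressed as % of solvent control; duplicate, two independent experiments.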
Background: An ELISA detects its analyte on a solid surface through an enzyme-linked reagent.
Regarding `COc1cccc(/C=N\NC(=O)Cn2nc(Cc3ccccc3)c3onc(C)c3c2=O)c1`, the inhibition (commonly the drop in the measured response relative to a control, in per cent) was 55.2%.
The same measure for `Cc1noc2c(Cc3ccccc3)nn(CC(=O)N/N=C\c3ccc(C(F)(F)F)cc3)c(=O)c12`: 64%; for `Cc1ccc(/C=N\NC(=O)Cn2nc(Cc3ccccc3)c3onc(C)c3c2=O)cc1`: 62.1%.
As to `Cc1noc2c(Cc3ccccc3)nn(CC(=O)N/N=C\c3cccc(F)c3)c(=O)c12`, the inhibition amounted to 83%.
On to `Cc1noc2c(Cc3ccccc3)nn(CC(=O)N/N=C\c3cccc(Cl)c3)c(=O)c12`, for which the inhibition was found to be 36.3%.
The same measure for `COc1ccc2c(c1)c(CC(=O)O)c(C)n2C(=O)c1ccc(Cl)cc1`: 78%; for `COc1ccc(/C=N\NC(=O)Cn2nc(Cc3ccccc3)c3onc(C)c3c2=O)cc1`: 46.3%.
The same measure for `Cc1noc2c(Cc3ccccc3)nn(CC(=O)N/N=C\c3ccc(F)cc3)c(=O)c12`: 54%; for `Cc1noc2c(Cc3ccccc3)nn(CC(=O)N/N=C\c3ccccc3Br)c(=O)c12`: 52.8%; for `Cc1noc2c(Cc3ccccc3)nn(CC(=O)N/N=C\c3ccccc3F)c(=O)c12`: 41.8%.
For the compound `Cc1cccc(/C=N\NC(=O)Cn2nc(Cc3ccccc3)c3onc(C)c3c2=O)c1`, the inhibition is 61%.
The same measure for `COc1ccccc1/C=N\NC(=O)Cn1nc(Cc2ccccc2)c2onc(C)c2c1=O`: 65%; for `Cc1noc2c(Cc3ccccc3)nn(CC(=O)N/N=C\c3ccccc3[N+](=O)[O-])c(=O)c12`: 59%; for `Cc1noc2c(Cc3ccccc3)nn(CC(=O)N/N=C\c3ccccc3C(F)(F)F)c(=O)c12`: 51%.
Regarding `Cc1noc2c(Cc3ccccc3)nn(CC(=O)N/N=C\c3ccc([N+](=O)[O-])cc3)c(=O)c12`, the inhibition came to 40.7%.
As for `Cc1noc2c(Cc3ccccc3)nn(CC(=O)N/N=C\c3cccc(C(F)(F)F)c3)c(=O)c12`, the figure is 47.1%.
The same measure for `Cc1ccccc1/C=N\NC(=O)Cn1nc(Cc2ccccc2)c2onc(C)c2c1=O`: 46.9%.
As for `Cc1noc2c(Cc3ccccc3)nn(CC(=O)N/N=C\c3ccc(Cl)cc3)c(=O)c12`, the figure is 39.6%.
In the case of `Cc1noc2c(Cc3ccccc3)nn(CC(=O)N/N=C\c3ccccc3Cl)c(=O)c12`, the inhibition amounted to 52.8%.
For the compound `Cc1noc2c(Cc3ccccc3)nn(CC(=O)N/N=C\c3cccc([N+](=O)[O-])c3)c(=O)c12`, the inhibition stood at 39.6%.
The same measure for `Cc1noc2c(Cc3ccccc3)nn(CC(=O)N/N=C\c3ccc(Br)cc3)c(=O)c12`: 50.6%; for `Cc1noc2c(Cc3ccccc3)nn(CC(=O)N/N=C\c3cccc(Br)c3)c(=O)c12`: 42.9%; for `Cc1noc2c(Cc3ccccc3)nn(CC(=O)N/N=C\c3ccccc3)c(=O)c12`: 50.6%.
